Activity calls are given as the source filed them. No cut-off for these calls is given here.
Tests used:
[1] = AUClast in BALB/C mouse plasma at 50 mg/kg, ip by LC-MS/MS analysis; format: ADME, organism-based; conditions: in vivo
Method in brief: (§1)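 Female BALB/c mice, 6–8 weeks old, dosed i.p. at 50 mg/kg in 20% […] β-cyclodextrin in saline, 0.1 mL/10 g. Serial blood samples; plasma was methanol-precipitated with an analogue internal standard. LC-MS/MS multiple reaction monitoring, external calibration 2–20,000 nmol/L. Noncompartmental analysis, model 200.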

[2] = Cmax in BALB/C mouse kidney at 2.5 mg/kg, iv by LC-MS/MS analysis; format: ADME, organism-based
Method in brief: (§2)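 Female BALB/c mice, 6–8 weeks old, given 2.5 mg/kg i.v. in 10% DMSO, 0.5% Tween 20 in saline. Plasma came from serial bleeds; tissues were homogenized in 2 or 3 volumes PBS. Samples were methanol-precipitated with an analogue internal standard, then LC-MS/MS by multiple reaction monitoring against an 8-point external calibration of 2–20,000 nmol/L. Parameters came from WinNonlin noncompartmental analysis, model 201 for plasma and model 200 for tissues.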

MDA-MB-468 [3] = test: Antitumor activity against PTEN null human MDA-MB-468 cells xenografted female Ncr model assessed as body weight loss at 30 mg/kg, ip administered once a daily for 14 days relative to control; conditions: time 14 day
A2780 = test: Antiproliferative activity against human A2780 cells harboring PI3KCA/PTEN mutant assessed as cell growth inhibition incubated for 96 hrs by SRB assay; format: functional
U-87 MG [4] = test: Inhibition of recombinant PI3K in human U-87MG cells assessed as phosphorylation of GSK3beta at Ser9 at 5 times of GI50 concentration within 15 mins treatment by immunoblot analysis; format: cell-based
U-87 MG [5] = test: Antiproliferative activity against human U-87MG cells harboring PTEN deletion assessed as cell growth inhibition incubated for 96 hrs by SRB assay; format: functional, U-87MG ATCC
[6] = Drug metabolism in human microsomes incubated for 30 mins by LC-MS/MS analysis; format: ADME, Microsome; conditions: read-out: Drug metabolism
Method in brief: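 Mouse or human microsomes incubated 30 min with inhibitor at 1 or 10 μmol/L. Metabolite detection by LC-MS/MS on an ion trap, with a 10–90% methanol gradient over 6 min and scan range 50–1,000 amu.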

[7] = Half life in BALB/C mouse spleen at 2.5 mg/kg, iv by LC-MS/MS analysis; format: ADME, organism-based; method in brief: as §2
[8] = AUClast in BALB/C mouse liver at 2.5 mg/kg, iv by LC-MS/MS analysis; format: ADME, organism-based; method in brief: as §2
[9] = Volume of distribution at steady state in BALB/C mouse at 2.5 mg/kg, iv by LC-MS/MS analysis; format: ADME, organism-based; conditions: in vivo, read-out: Vdss; method in brief: as §2
U-87 MG [10] = test: Antitumor activity against human U-87MG cells xenografted female Ncr model assessed as ratio of p-AKT Ser473/total AKT at 100 mg/kg, ip by 30 to 60 mins after dosing by electrochemiluminescent immunoassay relative to control; format: functional, U-87MG ATCC; conditions: time 30-60 min
[11] = Tmax in BALB/C mouse plasma at 50 mg/kg, ip by LC-MS/MS analysis; format: ADME, organism-based; conditions: in vivo; method in brief: as §1
PC-3 = test: Antitumor activity against PTEN null human PC-3 cells xenografted male Ncr model assessed as body weight loss at 30 mg/kg, ip administered twice a daily for 14 days relative to control; conditions: time 14 day
[12] = Inhibition of recombinant human PI3K in cricetulus griseus CHO cells expressing GFP-tagged AKT1 assessed as translocation to the plasma membrane following IGF-1 stimulation by fluorescence assay
Method in brief: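 CHO cells expressing GFP-tagged AKT1, AKT2, AKT3 or PDK1, held in 0.05% serum with 0.1% BSA and stimulated with 100 nmol/L IGF-1. Plasma-membrane translocation was read by automated fluorescence imaging, with IC50 from concentration-response curves; Z' above 0.5.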

OVCAR-3 [13] = conditions: Homo sapiens, dose 100.0 mg/kg, route ip
OVCAR-3 [14] = conditions: Homo sapiens, dose 100.0 mg/kg, route ip; remark: listed apart in the source
[15] = Inhibition of recombinant PI3K in human U2OS cells expressing GFP-tagged FKHR assessed as redistribution of cytoplasm to the nucleus before IGF-1 stimulation by fluorescence assay; format: cell-based
Method in brief: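 U2OS cells expressing GFP-FKHR, cultured in 0.7% serum, treated with inhibitor before IGF-1 stimulation. Nuclear redistribution of GFP was monitored by automated fluorescence imaging, and IC50 was taken from concentration-response curves; Z' above 0.5.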

MDA-MB-468 [16] = test: Antitumor activity against PTEN null human MDA-MB-468 cells xenografted female Ncr model assessed as T/C at 40 mg/kg, ip administered once a daily for 40 days relative to control; format: functional; conditions: time 40 day
MDA-MB-435 = test: Antitumor activity against ERB-B2 overexpressing human MDA-MB-435 cells xenografted female Ncr model assessed as T/C at 30 mg/kg, ip administered twice a daily for 14 days relative to control; format: functional; conditions: time 14 day
U-87 MG [17] = test: Antitumor activity against PTEN null human U-87MG cells xenografted female Ncr model assessed as T/C at 40 mg/kg, ip administered once a daily for 14 days relative to control; format: functional, U-87MG ATCC; conditions: time 14 day
[18] = Toxicity in human OVCAR-3 cells xenografted female Ncr model at 15 to 30 mg/kg, ip administered daily for 15 days; format: organism-based; conditions: in vivo, 360 h, dose 15-30 mg/kg, time 15 day
[19] = Volume of distribution in BALB/C mouse plasma at 2.5 mg/kg, iv by LC-MS/MS analysis; format: ADME, organism-based; method in brief: as §2
U-87 MG [20] = conditions: Homo sapiens, time 4.0 hrs
Detroit 562 = test: Antiproliferative activity against human Detroit 562 cells harboring PI3KCA mutant assessed as cell growth inhibition incubated for 96 hrs by SRB assay; format: functional
[21] = AUClast in BALB/C mouse kidney at 2.5 mg/kg, iv by LC-MS/MS analysis; format: ADME, organism-based; method in brief: as §2
U-87 MG [22] = test: Inhibition of recombinant PI3K in human U-87MG cells assessed as phosphorylation of AKT at ser473 at 5 times of GI50 concentration within 15 mins treatment by immunoblot analysis; format: cell-based
U-87 MG [23] = test: Antitumor activity against PTEN null human U-87MG cells xenografted female Ncr model assessed as T/C at 70 mg/kg, ip administered once a daily for 14 days relative to control; format: functional, U-87MG ATCC; conditions: time 14 day
HCT-116 = test: Antitumor activity against PIK3CA mutant human HCT-116 cells xenografted female Ncr model assessed as body weight loss at 30 mg/kg, ip administered twice a daily for 14 days relative to control; conditions: time 14 day
[24] = Cmax in BALB/C mouse spleen at 2.5 mg/kg, iv by LC-MS/MS analysis; format: ADME, organism-based; method in brief: as §2
[25] = Clearance in BALB/C mouse plasma at 2.5 mg/kg, iv by LC-MS/MS analysis; format: ADME, organism-based; method in brief: as §2

## Oc1cccc(-c2nc(N3CCOCC3)c3oc4ncccc4c3n2)c1 [PI-103]
[1]
  AUClast: 20.459 µM·h
[2]
  Cmax: 2020 nM
MDA-MB-468 [3]
  Body weight loss: <15%
A2780
  GI50: 500 nM
U-87 MG [4]
  inhibition: Active
U-87 MG [5]
  GI50: 180 nM
[6]
  metabolised at 0.5 h: > 70%
[7]
  half-life: 1.3 h
[8]
  AUC(0-t): 0.801 µM·h
[9]
  Vd: 0.052 L
U-87 MG [10]
  Activity: ~50%
[11]
  Tmax: 0.25 h
PC-3
  Body weight loss: <15%
[12]
  IC50: 17 nM
OVCAR-3 [13]
  inhibition: Active
OVCAR-3 [14]
  inhibition: Active
[15]
  IC50: 30 nM
MDA-MB-468 [16]
  T/C: 52.8%
MDA-MB-435
  T/C: 69.8%
U-87 MG [17]
  T/C: 89.1%
[18]
  Activity: Toxic
[19]
  Vd: 0.2 L
U-87 MG [20]
  inhibition: Active
Detroit 562
  GI50: 360 nM
[21]
  AUC(0-t): 0.453 µM·h
U-87 MG [22]
  inhibition: Active
U-87 MG [23]
  T/C: 45.8%
HCT-116
  Body weight loss: <15%
[24]
  Cmax: 1360 nM
[25]
  clearance: 3.17 mL/min
